Reference: ChEMBL document CHEMBL4627381, “Licochalcone A Selectively Resensitizes ABCG2-Overexpressing Multidrug-Resistant Cancer Cells to Chemotherapeutic Drugs” (J Nat Prod, 2020)

Columns and labels:
[1] = molecular target: ATP-dependent translocase ABCB1 (Homo sapiens, UniProt P08183); experiment: Reversal of human ABCB1-mediated multidrug resistance in HEK293/MDR19 cells assessed as fold change in colchicine IC50 at 1 uM after 72 hrs by CCK8 relative to colchicine IC50; assay type: cell-based
Method in brief: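 Cells were seeded at 5000/well for 24 h, then given colchicine, etoposide, mitoxantrone or topotecan ± non-toxic modulator (0.5–3.0 μM) for 72 h, with DMSO up to 0.5%. IC50 came from fitted curves (mean ± SD, three experiments). Fold-reversal = IC50 without modulator ÷ IC50 with modulator.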

HEK293 = experiment: Effect on Colchicine-induced cytotoxicity against HEK293 cells assessed as fold change in colchicine IC50 at 1 uM after 72 hrs by CCK8 assay relative to colchicine IC50; assay type: cell-based; settings: human, hek293, 72 h
Method in brief: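 Reversal assay in parental pcDNA-HEK293 and transfected HEK293 lines (ABCB1 for colchicine, ABCC1 for etoposide, ABCG2 for mitoxantrone/topotecan). Substrate drug series was given with or without nontoxic modulator (0.5, 1.0, 2.0 or 3.0 μM) for 72 h, with a CCK-8 read-out. Fold-reversal is substrate IC50 without modulator divided by IC50 with modulator. Three independent experiments.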

S1 [2] = experiment: Induction of apoptosis in human S1 cells assessed as necrotic cells at 5 uM incubated for 48 hrs by annexin V/propidium iodide staining based flow cytometry (reference value: 0.2%); assay type: functional
S1 [3] = experiment: Induction of apoptosis in human S1 cells assessed as late apoptotic cells at 5 uM incubated for 48 hrs by annexin V/propidium iodide staining based flow cytometry (reference value: 3.6%); assay type: functional
Method in brief: (§1)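 S1 cells were exposed for 48 h to DMSO, 10 μM compound, 5 μM topotecan, or 5 μM topotecan plus 10 μM compound. They were then stained with 1.25 μg/mL annexin V–FITC and 0.1 mg/mL PI for 15 min at room temperature. 10000 cells per sample were analysed by flow cytometry; three independent experiments.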

S1 [4] = experiment: Induction of apoptosis in human S1 cells assessed as early apoptotic cells at 5 uM incubated for 48 hrs by annexin V/propidium iodide staining based flow cytometry (reference value: 2%); assay type: functional; method in brief: as §1
S1 [5] = experiment: Induction of apoptosis in human S1 cells assessed as viable cells at 5 uM incubated for 48 hrs by annexin V/propidium iodide staining based flow cytometry (reference value: 94.1%); assay type: functional; settings: S1, 48 h, read-out: Activity

Sequence of ATP-dependent translocase ABCB1 (P08183 whole entry): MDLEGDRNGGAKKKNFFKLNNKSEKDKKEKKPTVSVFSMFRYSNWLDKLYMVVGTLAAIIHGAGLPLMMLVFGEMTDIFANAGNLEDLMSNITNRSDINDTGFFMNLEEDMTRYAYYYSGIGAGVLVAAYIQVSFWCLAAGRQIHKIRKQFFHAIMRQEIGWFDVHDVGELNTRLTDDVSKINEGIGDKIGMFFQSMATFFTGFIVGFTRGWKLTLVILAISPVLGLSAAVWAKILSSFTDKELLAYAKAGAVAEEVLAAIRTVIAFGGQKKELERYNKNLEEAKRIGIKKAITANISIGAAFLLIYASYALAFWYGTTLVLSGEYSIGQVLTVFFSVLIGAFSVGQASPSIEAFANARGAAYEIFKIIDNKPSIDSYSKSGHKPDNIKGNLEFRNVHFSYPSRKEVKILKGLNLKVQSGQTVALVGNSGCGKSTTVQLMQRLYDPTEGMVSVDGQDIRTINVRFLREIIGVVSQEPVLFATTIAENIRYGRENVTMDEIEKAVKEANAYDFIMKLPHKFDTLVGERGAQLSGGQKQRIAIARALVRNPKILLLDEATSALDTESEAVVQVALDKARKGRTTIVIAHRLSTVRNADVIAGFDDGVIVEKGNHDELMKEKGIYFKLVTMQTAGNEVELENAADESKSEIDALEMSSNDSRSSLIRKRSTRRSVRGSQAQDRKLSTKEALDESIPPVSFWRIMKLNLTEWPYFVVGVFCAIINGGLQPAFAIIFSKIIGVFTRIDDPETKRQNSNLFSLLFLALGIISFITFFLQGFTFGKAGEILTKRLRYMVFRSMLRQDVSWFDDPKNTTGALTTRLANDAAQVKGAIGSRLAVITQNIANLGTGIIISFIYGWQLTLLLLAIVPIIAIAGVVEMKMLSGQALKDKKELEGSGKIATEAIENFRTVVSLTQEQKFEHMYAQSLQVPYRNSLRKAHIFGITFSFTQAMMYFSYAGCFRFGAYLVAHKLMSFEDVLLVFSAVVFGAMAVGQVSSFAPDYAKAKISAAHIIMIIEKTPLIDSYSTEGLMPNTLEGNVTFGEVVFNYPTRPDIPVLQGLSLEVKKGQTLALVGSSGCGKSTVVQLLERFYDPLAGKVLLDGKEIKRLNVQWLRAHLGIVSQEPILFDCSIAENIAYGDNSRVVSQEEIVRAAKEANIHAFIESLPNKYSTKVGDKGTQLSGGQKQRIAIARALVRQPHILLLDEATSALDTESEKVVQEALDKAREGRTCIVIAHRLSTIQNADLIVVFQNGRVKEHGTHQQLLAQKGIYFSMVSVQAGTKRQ

Row | Structure (SMILES) | fold change (FC) [1] | fold change (FC) (HEK293) | Activity (S1 [2]) | Activity (S1 [3]) | Activity (S1 [4]) | viability at 5 µM (S1 [5])
1 | COc1cc2c(cc1OC)CN(CCc1ccc(NC(=O)c3cc(OC)c(OC)cc3NC(=O)c3cnc4ccccc4c3)cc1)CC2 | 12.5 | 1.1 | – | – | – | –
2 | CC[C@@]1(O)C(=O)OCc2c1cc1n(c2=O)Cc2cc3c(CN(C)C)c(O)ccc3nc2-1 [TOPOTECAN] | – | – | 3.5% | 22.7% | 31.2% | 42.7%
